The test system of the data set is MS2 coat protein. The data set is described as follows: apparent Kd, MS2 coat protein; higher = weaker binding; RNA-MaP array; FMN 200 µM where present. The method in brief:
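Stalled E. coli RNA polymerase transcribed the designs on Illumina sequencing-chip clusters. SNAP-549-labelled MS2 coat protein was titrated from 0.7 or 1.5 nM, doubling to 3 µM, without and then with constant ligand, in 100 mM Tris-HCl pH 7.5, 80 mM KCl, 4 mM MgCl2, BSA, DTT, yeast tRNA and Tween-20. Per-cluster binding curves were fitted to green signal normalised to red-channel RNA signal and control-cluster median Fmax. The apparent Kd is the median of the filtered fits.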

The mark [1] stands for this setting: designed as: OFF switch for flavin mononucleotide, no ligand.
[2] abbreviates: ligand present: flavin mononucleotide, designed as: OFF switch for flavin mononucleotide.
[3] abbreviates: designed as: ON switch for flavin mononucleotide, no ligand.
Setting [4] is: ligand present: flavin mononucleotide, designed as: ON switch for flavin mononucleotide.

Take “UUCCUCGUUGUGAGGAUAUCGUAUUCUUUUUGUUACGAGAAGGCACAUGAGGAUCACCCAUGUUUCUUGAUGUU”: the apparent Kd – broadly, the concentration giving half-maximal binding under the conditions of the assay – runs as follows: under setting [1], 19.5 nM; under setting [2], 68.8 nM.

“UUGUUAUAUGUAGGAUAUGCAUAUUAUUAUUAUGCAGAAGGACAUGAGGAUCACCCAUGUAUGUUGUUGUUAUAUAUUAUAUAU”: the “apparent Kd” value by setting is: under setting [1], 24.8 nM; under setting [2], 27.8 nM.

Regarding “AUACAUGAGGAUCACCCAUGUCGCAGGUUAAGGCCCAAAUCGAGAAGGGAUUCGGUCAAGCCUAAUCAGGAUAUCGGUGGAGCC”, the “apparent Kd” value amounted to 84.3 nM under setting [3] and 69.6 nM under setting [4].

As for “UUCGUGCAGCUUUGUUGUACGCGUACAUGAGGAUCACCCAUGUAGGAUAUGGUACGCUUUGCGUGCUAGAAGGAUAUGGAGAGG”, the “apparent Kd” value runs as follows: under setting [1], 13.2 nM; under setting [2], 15.4 nM.

With “CAGCGAUAGCUGAAUGGUACAUGGGAGGAUAUGGGUUGAACAUGAGGAUCACCCAUGUUAUAAUACUAGAAGGCCCAUGUACCU”, the “apparent Kd” value by setting is: under setting [3], 16.6 nM; under setting [4], 5.45 nM.

Turning to “UGCAGCGUGCACAUGAGGAUCACCCAUGUGCCAGCGGACGCACAGGAUAUGCAAUCGUACGGCUAGCAGAAGGGUGGGUCUCAC”, the “apparent Kd” value is, setting by setting: under setting [3], 13.5 nM; under setting [4], 7.13 nM.

Consider “AUAUAUCAUACAGGAUAUACAUGAGGAUCACCCAUGUGUCCUCCAUAAUUGACACCAAUUAUGCUGUAGAAGGGUAUGAUAUAU”, for which the “apparent Kd” value was 293 nM under setting [1] and 258 nM under setting [2].

For the sequence “UCAUGGUAGCAGGAUAUGCUUGUUUUUUUUUUUGCAGAAGGGCUUACAUGAGGAUCACCCAUGUGUUAGGUCUA”, the “apparent Kd” value was determined as 25.2 nM under setting [1] and 30.8 nM under setting [2].

As to “AGAAUGGGCGAGAAGGGAGUACAUGAGGAUCACCCAUGUGGUUCAUGGUGCUCAGGAUAUCGAUAGACCAAGGAGCGUCUUUGG”, the “apparent Kd” value is, setting by setting: under setting [1], 20.1 nM; under setting [2], 140 nM.

On to “AACAGUAGAGGAUAUACAUGAGGAUCACCCAUGUGAGAUUUAAGUGGCGUACCACAAAGUAGAAGGCUACUGGA”, for which the “apparent Kd” value under setting [1] worked out at 36.2 nM and the “apparent Kd” value under setting [2] is 161 nM.

Turning to “GUUUUUUUUAGUUCAUACUAUAAGAUAGAAGGUGAAAUAUUGACAUGAGGAUCACCCAUGUAAUUCAAGGAUAUGUAGUUACUC”, the “apparent Kd” value by setting is: under setting [3], 34.3 nM; under setting [4], 22.7 nM.

As for “AGGAAACAUGAGGAUCACCCAUGUGAGGAUAUUUGAAAGAAAAGAAAAGAAAGAAGAAGAAGAAGGCACAAGAA”, the “apparent Kd” value came to 32.4 nM under setting [1] and 35.5 nM under setting [2].

In the case of “GUAUAGGACAGAGGAUAUACGUGCUAGAGAUACUAGCAAAAUUUCCUCACAUGAGGAUCACCCAUGUAGAAGGCUGUCCUAUCG”, the “apparent Kd” value is, setting by setting: under setting [1], 17.1 nM; under setting [2], 498 nM.

As to “CAUACACAUGAGGAUCACCCAUGUGAGGAUAUGCGUACGUUGUCAGUAGGCGACGUGCGCAGAAGGCGCGUGUU”, the “apparent Kd” value reads like this: under setting [1], 60.5 nM; under setting [2], 47.7 nM.

In the case of “GGUACCAUCGCAGGAUAUGCUUUCCUUUGGGAAGCAGAAGGGUGUAACAUGAGGAUCACCCAUGUGGUGCCAGGGCGUGAGCCU”, the “apparent Kd” value under setting [3] was 862 nM and the “apparent Kd” value under setting [4] was determined as 48.7 nM.

In the case of “AAGCGCUGUCAAGGAUAUCCGAAAAGAGAAUAAGGAGAAGGUGACAUGAGGAUCACCCAUGUGCACUGGGUGGACGCGCGCUCC”, the “apparent Kd” value was determined as 549 nM under setting [1] and 196 nM under setting [2].

Regarding “AUUUGAAUCGUAGGAUAUCGCUUAAAUUUACCACGAGAAGGACGAACAUGAGGAUCACCCAUGUAACAUGGUGUAGAUAAUUUG”, the “apparent Kd” value by setting is: under setting [1], 159 nM; under setting [2], 440 nM.

In the case of “GGGCGACAUGAGGAUCACCCAUGUCAGGAUAUCGGGCCCGGGCCGAAAGGCCCGGGCCCGAGAAGGGACAGCCC”, the “apparent Kd” value is 18.8 nM under setting [1] and 16.6 nM under setting [2].

On to “UGGUGGUAGCAGGAUAUGCUUGUUGUGUAGUUUGCAGAAGGGCUAACAUGAGGAUCACCCAUGUAAGAGGUGUU”, for which the “apparent Kd” value reads like this: under setting [1], 331 nM; under setting [2], 162 nM.

Regarding “CAGUACUGAGGAUAUACAUGAGGAUCACCCAUGUGCUUUAGCUAGGAUACUAGCACCAGUAGAAGGCAGUACUG”, the “apparent Kd” value by setting is: under setting [1], 10.6 nM; under setting [2], 23.8 nM.

With “CUUCUCGUUGUGAGGAUAUCGUUUUCGUCUCGGAUCGAGAAGGCACAUGAGGAUCACCCAUGUUUGUUGUGGUU”, the “apparent Kd” value under setting [1] came out at 115 nM and the “apparent Kd” value under setting [2] is 103 nM.

Regarding “GCCACACAUGAGGAUCACCCAUGUGAGGAUAUCAUGCUUCGUAGUAAACUACGAAGUGUGAGAAGGCACAUGGC”, the “apparent Kd” value by setting is: under setting [1], 33.4 nM; under setting [2], 155 nM.

With “UUCGUGUGACAGAAGGGUCUUUCAGGCUGGGAGGCAGGAUAUGUGACAUGAGGAUCACCCAUGUUGGUAUCGUCUGUGUGUACG”, the “apparent Kd” value under setting [1] was found to be 6.7 nM and the “apparent Kd” value under setting [2] stood at 14.6 nM.

Regarding “UACUGGUGUGAGAAGGGACGUAUCUCCAUGAGGGUAGGGCUAUUAGAGAAGUCAGGAUAUCACAUGAGGAUCACCCAUGUGACG”, the “apparent Kd” value under setting [1] was found to be 8.25 nM and the “apparent Kd” value under setting [2] came to 9.9 nM.

Take “AGCUAUUACGAAGGAUAUUCUGACAUGAGGAUCACCCAUGUCUUCAUGAUUUAUUGUGAUCACAUGAAGAAGGUCGUACUAACA”: the “apparent Kd” value is 198 nM under setting [3] and 48.3 nM under setting [4].

For the sequence “GGAUCGAGUGUGAGGAUAUGCAGGUCCUUGGAUCUGCAGAAGGCACAUGAGGAUCACCCAUGUGGAAACGGUCC”, the “apparent Kd” value by setting is: under setting [1], 64.2 nM; under setting [2], 567 nM.

For the sequence “GUAGCAAUCGGAGGAUAUUCAUACCGGAAACGGACAUGAGGAUCACCCAUGUCGCGAAAGCGUUGGGAGAAGGCCGAUUGCUAC”, the “apparent Kd” value by setting is: under setting [3], 220 nM; under setting [4], 21.3 nM.

In the case of “GUAGAGUAAGGAUAUGCUGAAUAGGAUAGAAUGGUUAGAAAGCAGAAGGUACAUGAGGAUCACCCAUGUAAUGU”, the “apparent Kd” value is, setting by setting: under setting [1], 23.2 nM; under setting [2], 21.2 nM.

For “GCGUGGAAUACAGGAUAUGUUGUACAAUAAUCUUUGAGGCAUUGAGAUAAAACAGAAGGGUAAACAUGAGGAUCACCCAUGUAA”, the “apparent Kd” value amounted to 24.7 nM under setting [1] and 19.6 nM under setting [2].

Turning to “AAGCUGCGCCAGAAGGGACCGACAUGAGGAUCACCCAUGUCCACAAGAGUCAGGAUAUGGCGUGGAGGCUCGUUUAUGUCCAAG”, the “apparent Kd” value runs as follows: under setting [3], 13.1 nM; under setting [4], 5.44 nM.

With “CUUCUGUCAGGAUAUGCGAAUCGGCACUGGGUCAGUGGCGAGCAGAAGGGACAUGAGGAUCACCCAUGUAAAGU”, the “apparent Kd” value under setting [1] worked out at 32.8 nM and the “apparent Kd” value under setting [2] is 131 nM.

Turning to “GGUGAGCAAGGAUAUACAUGAGGAUCACCCAUGUGAGAUGCGCAGGGCCCGAUGAUAGGUAGAAGGUGCGUCAC”, the “apparent Kd” value under setting [1] is 34.5 nM and the “apparent Kd” value under setting [2] is 72.8 nM.

In the case of “GGUCGUCACAUUAACAUGAGGAUCACCCAUGUCAAAAGACAUGAGGAUAUGCAUAAUAAUAUAAAGCAGAAGGCAUGGACGACC”, the “apparent Kd” value reads like this: under setting [3], 240 nM; under setting [4], 14.4 nM.

“GGUGCACGCACAGGAUAUCCGGCGGAGCUCGUCGGAGAAGGGUGACAUGAGGAUCACCCAUGUACGUGCAACCCAGUUUGAGAG”: the “apparent Kd” value runs as follows: under setting [3], 45.2 nM; under setting [4], 30.7 nM.

With “GUCGGAAACGACAAAAGUAGCAUAGGAGAAGGCAUGUCAUAAGACAUGAGGAUCACCCAUGUUCGUGAGGAUAUCCUAUGCUAC”, the “apparent Kd” value is, setting by setting: under setting [3], 37.3 nM; under setting [4], 13.2 nM.

For the sequence “AAAAAACAUGAGGAUCACCCAUGUCAGGAUAUCGAAAAAAAAAAAAAAAAAAAAAAAACGAGAAGGGACAAAAA”, the “apparent Kd” value under setting [1] came to 99.3 nM and the “apparent Kd” value under setting [2] was 104 nM.

On to “ACAAGAUCAGGAUAUACAUGAGGAUCACCCAUGUUAAUCCAAAAGGGACUUUCUUUAUGUAGAAGGGAUCUUGU”, for which the “apparent Kd” value came out at 31.2 nM under setting [1] and 85.5 nM under setting [2].

Regarding “CUCUUGUUAGGAUAUCAAACCGGCGGCGGAGCCGCCGGUAGUGAGAAGGGACAUGAGGAUCACCCAUGUAAGAA”, the “apparent Kd” value reads like this: under setting [1], 90.1 nM; under setting [2], 198 nM.

“AAAACUCGAGGAUAUGCAAAAUGAUUGCGAAAGCAAUCAAAACAUGAGGAUCACCCAUGUAGAAGGCGAGAAAA”: the “apparent Kd” value by setting is: under setting [1], 23.7 nM; under setting [2], 15.4 nM.

Take “UUUGGGUGGCUGGAGGAUAUUCUUGUGGUUACAUGAGGAUCACCCAUGUGUCGCGCGGUGCGCGAGGAGAAGGCUGGCGGCCGUU”: the “apparent Kd” value reads like this: under setting [3], 411 nM; under setting [4], 128 nM.

As to “CAGCGCUGUCGAGAGGAUAUGCGGUGAUGGACAUGAGGAUCACCCAUGUUAGCGACAGCAUUACGGUAGAAGGCUUCACAGCUGC”, the “apparent Kd” value was 51.5 nM under setting [3] and 202 nM under setting [4].

On to “CGUGCAUAUGUAGGAUAUGGUUAUCUAUGUCUAGUUACUAGACAUAGAUAACCAGAAGGACAUGAGGAUCACCCAUGUUGCACG”, for which the “apparent Kd” value is 12.8 nM under setting [1] and 24.2 nM under setting [2].

For the sequence “GAUCAACAUGAGGAUCACCCAUGUGAGGAUAUGUAUCAUAGAUCUUCGGAUCUAUGAUACAGAAGGCAUGUAGG”, the “apparent Kd” value is, setting by setting: under setting [1], 101 nM; under setting [2], 118 nM.

For the sequence “AGUAAGUUUGAGAAGGUGAAGUGGAAACAUGAGGAUCACCCAUGUAUUAGGAAGCCUGGUUUUGUCAAGGAUAUCGGGUUUACA”, the “apparent Kd” value reads like this: under setting [3], 17.9 nM; under setting [4], 16.5 nM.

Take “AACAAACAUGAGGAUCACCCAUGUGAGGAUAUCGGAUGUACAGCGCAAUUAGAAUUAACGAGAAGGCACACUUA”: the “apparent Kd” value is, setting by setting: under setting [1], 30.6 nM; under setting [2], 29.1 nM.

For the sequence “GUUCAAGUAAAGGAUAUGUAGAGCCGCGAGGCCGCAGAAGGUUGCACAUGAGGAUCACCCAUGUCGUCUCUGAU”, the “apparent Kd” value under setting [1] stood at 17.1 nM and the “apparent Kd” value under setting [2] amounted to 21.2 nM.

With “UACUUGUUAGGAUAUCUUACAUUUGCAUUAUAGCAACUAUUGGAGAAGGGACAUGAGGAUCACCCAUGUUUGGU”, the “apparent Kd” value under setting [1] came out at 39.9 nM and the “apparent Kd” value under setting [2] came to 48.2 nM.

In the case of “CUAAAUCAUGUAGGAUAUGCAUGGCGAAGCUACGCAGAAGGACAUGAGGAUCACCCAUGUCACUCCGUCUGCGUACAGACGGAG”, the “apparent Kd” value under setting [1] stood at 19.7 nM and the “apparent Kd” value under setting [2] was 92.3 nM.

The values are drawn from the EternaBench riboswitch data.
